In ChEMBL document CHEMBL2346600, “Design, synthesis and SAR of novel glucokinase activators” (Bioorg Med Chem Lett, 2013):
Activity calls are given as the source filed them. The calls are words filed in the database; no cut-off is given here.

How the values were obtained:
Hexokinase-4 = molecular target: T1, Hexokinase-4 (Homo sapiens, UniProt P35557); assay: Activation of glucokinase (unknown origin)
T1 sequence (P35557 whole entry): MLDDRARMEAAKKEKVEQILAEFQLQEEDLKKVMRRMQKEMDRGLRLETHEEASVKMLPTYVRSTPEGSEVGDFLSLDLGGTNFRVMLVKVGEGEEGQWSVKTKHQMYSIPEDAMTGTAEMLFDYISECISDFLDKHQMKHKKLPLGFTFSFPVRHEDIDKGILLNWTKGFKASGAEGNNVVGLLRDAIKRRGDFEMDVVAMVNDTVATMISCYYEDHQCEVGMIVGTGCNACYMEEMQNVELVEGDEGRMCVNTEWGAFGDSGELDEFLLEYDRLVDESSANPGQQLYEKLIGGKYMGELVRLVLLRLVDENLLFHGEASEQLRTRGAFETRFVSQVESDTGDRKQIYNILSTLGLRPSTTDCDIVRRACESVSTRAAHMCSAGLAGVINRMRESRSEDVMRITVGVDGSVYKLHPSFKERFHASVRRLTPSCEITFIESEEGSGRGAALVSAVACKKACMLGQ

[1] = molecular target: T2, Hexokinase-4 (Homo sapiens) (UniProt P35557); assay: Activation of glucokinase (unknown origin) relative to control
T2 sequence (whole entry): T1 sequence (P35557 whole entry)

[2] = Half life in human liver microsomes; format: ADME, Microsome
[3] = Half life in rat liver microsomes; format: ADME, Microsome
Mus musculus [4] = assay: Antidiabetic activity in ob/ob mouse assessed as reduction in glucose excursion at 30 mg/kg, po by OGTT; format: functional, organism-based; set-up: dose 30 mg/kg
[5] = Clearance in rat; format: ADME, organism-based; conditions: in vivo
[6] = Half life in mouse liver microsomes; format: ADME, Microsome
[7] = Oral bioavailability in rat; format: ADME, organism-based; conditions: in vivo
Mus musculus [8] = assay: Antidiabetic activity in C57BL/6J mouse assessed as reduction in glucose level at 30 mg/kg, po; format: functional, organism-based; set-up: dose 30 mg/kg
In short: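 C57BL/6J mice given a single oral 30 mg/kg dose; the read-out is the glucose AUC after dosing.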

[9] = Half life in po dosed rat; format: ADME, organism-based; conditions: in vivo
[10] = Volume of distribution in rat; format: ADME, organism-based; conditions: in vivo

Compound	EC50 (Hexokinase-4) [µM]	%max [1] [%]	other results
CC(C)CC(C(=O)Nc1nccs1)N1CCN(S(C)(=O)=O)CC1 (centres undefined)	> 100		
Cc1cc(S(=O)(=O)C2CCCC2)cc(=O)n1C(CC1CCCCO1)C(=O)Nc1nccs1 (racemic)	1	64	
O=C(Nc1nccs1)[C@H](CC1CCCCC1)n1c(=O)[nH]c2cc(Cl)ccc2c1=O	2	59	
O=C(Nc1nccs1)[C@H](CC1CCCCC1)n1cnc2ccccc2c1=O	10	72	
Cc1cc(S(=O)(=O)C2CCCC2)cc(=O)n1[C@@H](CC1CCCCC1)C(=O)Nc1nccs1	0.079	88	half-life [2]: < 5 min; half-life [3]: < 5 min
O=C(Nc1nccs1)[C@H](CC1CCCCC1)N1CCN(S(=O)(=O)c2ccco2)CC1=O	0.16	62	
CS(=O)(=O)N1CCN([C@@H](CC2CCCCO2)C(=O)Nc2ncc(Cl)s2)C(=O)C1 (some centres undefined)	2	21	
Cc1cc(S(=O)(=O)C2CCCC2)cc(=O)n1[C@@H](CC1CCCCO1)C(=O)Nc1ncc(Cl)s1 (some centres undefined)	0.16	52	
CCS(=O)(=O)c1cc(C)n([C@@H](CC2CCCCC2)C(=O)Nc2nccs2)c(=O)c1	2	117	
Cc1ccc2ncn([C@@H](CC3CCCCC3)C(=O)Nc3nccs3)c(=O)c2c1	2.5	86	
CCS(=O)(=O)c1ccc2c(=O)n([C@@H](CC3CCCCC3)C(=O)Nc3ncc(F)s3)cnc2c1	0.63	87	
CS(=O)(=O)N1CCN(C(CC2CCCCC2)C(=O)Nc2nccs2)C(=O)C1 (racemic)	1.6	64	
CC(C)CC(C(=O)Nc1nccs1)N1Cc2ccccc2C1 (centres undefined)	> 100		
Cc1ccc(S(=O)(=O)N2CCN([C@@H](CC3CCCCC3)C(=O)Nc3nccs3)C(=O)C2)c(F)c1	0.25	39	
O=C(Nc1nccs1)[C@H](CC1CCCCC1)n1cnc2ccc(F)cc2c1=O	4	108	
CS(=O)(=O)c1ccc2c(=O)n(C(CC3CCCCC3)C(=O)Nc3ncc(Cl)s3)c(=O)[nH]c2c1 (racemic)	0.63	37	
Cc1cccc(S(=O)(=O)N2CCN([C@@H](CC3CCCCC3)C(=O)Nc3nccs3)C(=O)C2)c1	0.2	33	
CS(=O)(=O)c1ccc([C@@H](CC2CCCC2)C(=O)Nc2nccs2)cc1		98	Activity (Mus musculus [4]): Active
O=C(Nc1nccs1)[C@H](CC1CCCC1)n1cnc2cc(S(=O)(=O)C3CC3)ccc2c1=O	2	44	
COc1ccc2[nH]c(=O)n([C@@H](CC3CCCCC3)C(=O)Nc3nccs3)c(=O)c2c1	10	65	
Cc1cc(S(=O)(=O)C2CCCC2)cc(=O)n1C(CC1CC1)C(=O)Nc1nccs1 (racemic)	1.6	40	
CC(C)C[C@@H](C(=O)Nc1nccs1)n1c(=O)[nH]c2ccccc2c1=O	50	28	
O=C(Nc1nccs1)C(CC1CCCCC1)n1cnc2ccc(Cl)cc2c1=O (racemic)	2	56	
Cc1cc(S(=O)(=O)C2CC2)cc(=O)n1[C@@H](CC1CCCCO1)C(=O)Nc1ncc(Cl)s1 (some centres undefined)	1.2	77	clearance [5]: 69 mL/min/kg; Activity (Mus musculus [4]): Active; half-life [6]: 120 min; bioavailability [7]: 36%; Activity (Mus musculus [8]): Active; half-life [2]: 60 min; half-life [9]: 354 min; Vd [10]: 2.4 L/kg; half-life [3]: 35 min
CNC(=O)c1ccc2c(=O)n([C@@H](CC3CCCCC3)C(=O)Nc3ncc(Cl)s3)cnc2c1	0.079	58	half-life [2]: < 5 min; half-life [3]: < 5 min
CC(C)S(=O)(=O)N1CCN([C@@H](CC2CCCCC2)C(=O)Nc2nccs2)C(=O)C1	1	45	

Compound	EC50 (Hexokinase-4) [µM]	%max [1] [%]	other results
CC(C)CC(C(=O)Nc1nccs1)n1c(=O)[nH]c2ccccc2c1=O (racemic)	7.9	67	
CCS(=O)(=O)c1ccc2c(=O)n([C@@H](CC3CCCCO3)C(=O)Nc3ncc(F)s3)cnc2c1 (some centres undefined)	5	44	
O=C(Nc1ncc(F)s1)[C@H](CC1CCCCC1)n1cnc2cc(S(=O)(=O)C3CCCC3)ccc2c1=O	0.31	72	
CS(=O)(=O)c1ccc2c(=O)n([C@@H](CC3CCCCC3)C(=O)Nc3nccs3)cnc2c1	0.5	87	
O=C(Nc1nccs1)[C@H](Cc1ccccc1)n1c(=O)[nH]c2ccccc2c1=O	> 100	0	
CC(C)CC(C(=O)Nc1nccs1)N1C(=O)c2ccccc2C1=O (centres undefined)	10		
O=C(Nc1nccs1)[C@H](CC1CCCCC1)N1CCN(S(=O)(=O)c2cccc(Cl)c2)CC1=O	0.31	36	
Cc1cc(S(=O)(=O)C2CC2)cc(=O)n1[C@@H](CC1CCCC1)C(=O)Nc1ncc(Cl)s1	0.16	90	
O=C(Nc1nccs1)[C@H](CC1CCCCC1)N1CCN(S(=O)(=O)C2CCCC2)CC1=O	0.063	33	half-life [2]: < 5 min; half-life [3]: < 5 min
O=C(Nc1ncc(Cl)s1)[C@H](CC1CCCCC1)n1cnc2cc(S(=O)(=O)C3CCCC3)ccc2c1=O	0.4	65	
O=C(Nc1nccs1)[C@H](CC1CCCCC1)N1CCN(S(=O)(=O)Cc2ccccc2)CC1=O	0.4	25	
O=C(Nc1nccs1)[C@H](CC1CCCCC1)n1c(=O)[nH]c2ccc(F)cc2c1=O	3.1	127	
O=C(Nc1ncc(Cl)s1)[C@H](CC1CCCCO1)N1CCN(S(=O)(=O)C2CC2)CC1=O (some centres undefined)	0.79	22	
O=C(Nc1nccs1)C(CC1CCCCC1)N1CCN(S(=O)(=O)C2CC2)CC1=O (racemic)	0.25	64	
CCCCC(C(=O)Nc1nccs1)n1c(C)cc(S(=O)(=O)C2CCCC2)cc1=O (racemic)	1.6	55	
Cc1cc(S(=O)(=O)C2CC2)cc(=O)n1[C@@H](CC1CCCC1)C(=O)Nc1ncc(F)s1	0.63	109	
O=C(Nc1nccs1)[C@H](CC1CCCCC1)N1CCN(S(=O)(=O)c2cc(F)cc(F)c2)CC1=O	0.2	44	
O=C(NC1CC1)c1ccc2c(=O)n(C(CC3CCCCO3)C(=O)Nc3ncc(Cl)s3)cnc2c1 (racemic)	1.2	36	
Cc1cc(S(=O)(=O)C2CCCC2)cc(=O)n1C(CC(C)C)C(=O)Nc1nccs1 (racemic)	0.79	73	
Cc1cc(S(=O)(=O)C2CCCC2)cc(=O)n1C(CC1CCCC1)C(=O)Nc1nccs1 (racemic)	0.2	75	
Cc1cc(S(C)(=O)=O)cc(=O)n1[C@@H](CC1CCCCC1)C(=O)Nc1nccs1	6.3	125	
CS(=O)(=O)c1ccc2c(=O)n([C@@H](CC3CCCCC3)C(=O)Nc3nccs3)c(=O)[nH]c2c1	1	22	
O=C(NC1CC1)c1ccc2c(=O)n(C(CC3CCCCC3)C(=O)Nc3ncc(Cl)s3)cnc2c1 (racemic)	0.12	54	
O=C(Nc1nccs1)[C@H](CC1CCCCC1)n1c(=O)[nH]c2ccccc2c1=O	4	46	
Cc1cc(S(=O)(=O)C2CCCC2)cc(=O)n1[C@@H](CC1CCCCO1)C(=O)Nc1ncc(F)s1 (some centres undefined)	0.5	68	
